Source: PubChem BioAssay (several laboratories)
Compounds with a hit are over-represented: about 1.9% of the library has one in this group of screens.
p-CIP stab down – p/CIP protein destabilization; Q05BA5; F442A p/CIP-EGFP cells, EGFP fluorescence, 16 h; decrease of EGFP signal, % at 10 µM; hit rate 0.01% among 290,000;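 active = EGFP signal decrease of at least 30% at 10 µM or well 3 SD below plate mean, unless failing retest; inactive = the rest, including hits failing retest or dose response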
Dynein cargo inh – dynein cargo transport inhibition | 3617.4 mouse cells, GR-EGFP nuclear translocation imaging; test concentration mostly 20 µM; stimulated with dexamethasone, 1 µM; hits give low values | AID 1381 | z-score, hits read low | hit rate 0.47% among 220,000;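 active = plate z-score of nuclear minus cytoplasmic receptor signal below a set negative limit, without overly bright fluorescence or cell loss, cut at about -3.5 in these data, passing the limit was not always enough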;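 note: z-score of nuclear minus cytoplasmic ring GR-EGFP intensity difference per well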
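Buffer or medium: tet-free medium with charcoal-stripped serum / Also added: dexamethasone agonist, 1.0 µM final, for 30 min / Timing: induction 48 h, compound 1 h, agonist 30 min / Measured by: high-content fluorescence imaging after fixation / Read-out: nuclear-to-cytoplasmic GR-EGFP distribution per well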
RAM inhibit – yeast RAM network inhibition. S. cerevisiae dse1pr::URA3 reporter, 5-FOA growth OD615, 2 d; analog-sensitive cbk1-as2 kinase mutant strain. inhibition, % at 50 µM. hit rate 1.8% among 190,000. AID 868;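 active = inhibition above a set limit, 3 SD over mean compound inhibition, cut at about 8.4% in these data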;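 note: inhibition rescues growth on 5-FOA so higher OD means more RAM inhibition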
p47phox inh – p47phox (human) inhibition; P14598; p47phox/p22phox peptide binding, fluorescence polarization, 2 h; inhibition, % at 24.7 µM; hit rate 0.53% among 220,000; AID 1274;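 active = inhibition above about 30%, limit read from the data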
Dynein inh conf – dynein cargo transport inhibition, confirmation; shares compounds with Dynein cargo inh; 3617.4 GR-EGFP nuclear translocation imaging, dexamethasone-induced; calls only at 20 µM; hit rate 69% among 1,000;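 active = inhibition of receptor movement into the nucleus at or above a set limit in both runs, with normal cell brightness and cell count; inconclusive = limit reached in only one run, brightness and count normal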;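 note: dexamethasone at 1 µM final in well for 30 min; nuclear minus cytoplasmic GR-EGFP mean intensity difference in channel 2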
Each line names hits and unclear results; the compound was inactive in the other large screens (follow-up assays come after a bar, where shown).

O=C(NCc1ccccc1)C1=C[C@H](c2csc3ccccc23)C[C@H](OCc2ccc(CO)cc2)O1	none (no result: RAM inhibit)
COc1ccc(C(=O)c2sc3nc(C)cc(-c4cccs4)c3c2N)cc1	none | Dynein inh conf inconclusive
COc1ccc(NC(=O)CCc2nc3ccccc3s2)c(OC)c1	Dynein cargo inh -5.7 | Dynein inh conf inactive
Oc1c(Cl)cc(Cl)c2c1NCCC2	Dynein cargo inh -4.7 | Dynein inh conf inactive
Cc1ccccc1C(=O)N=c1ccn(-c2nc3ccccc3nc2NS(=O)(=O)c2ccc(F)cc2)cc1	none (no result: Dynein cargo inh, RAM inhibit, p47phox inh)
COc1ccc2c(c1)c1ccc3c(c1n2C)C(=O)C=CC3=O	Dynein cargo inh -5.8 (no result: RAM inhibit) | Dynein inh conf active
O=C(Nc1ccc(N2CCN(C(=O)c3ccc(Cl)cc3)CC2)cc1)c1ccc([N+](=O)[O-])o1	Dynein cargo inh -4.9 | Dynein inh conf active
Cc1cc2nc(N=C(N)N)nc(C)c2cc1C	none
Cc1ccc(Nc2nc(N)c3ccccc3n2)cc1C	none (no result: Dynein cargo inh, RAM inhibit, p47phox inh)
CCN1/C(=C/C=C/c2oc3ccc(-c4ccccc4)cc3[n+]2CC)Oc2ccc(-c3ccccc3)cc21	none
O=c1[nH]c2ccccc2c2oc(CCl)nc12	Dynein cargo inh -4.1 (no result: RAM inhibit) | Dynein inh conf inconclusive
Cc1cccc(Cn2ncc(Cl)c(Cl)c2=O)c1	Dynein cargo inh -4.3 | Dynein inh conf active
COc1ccc(CCn2c(C)cc(C(=O)CCl)c2C)cc1OC	Dynein cargo inh -3.7 | Dynein inh conf active
Cc1cc(C)cc(Oc2ccccc2/C=N\O)c1	none
Cc1ccc(C)c(C(=O)Cn2ncc(Cl)c(Cl)c2=O)c1	Dynein cargo inh -4.7 | Dynein inh conf inconclusive
N#Cc1c(SCC(N)=O)nsc1SCc1ccccc1Cl	none
N=c1n(Cc2ccccc2)c2ccccc2n1CC(O)COc1ccc(Cl)cc1Cl (stereo not drawn)	Dynein cargo inh -3.8, p47phox inh 48 | Dynein inh conf inactive
O=C(CCl)c1ccc2c(c1)CCN2C(=O)C1CCCCC1	Dynein cargo inh -5.7 | Dynein inh conf active
CCOC(=O)N1CCN(C(=O)CSCC(=O)Nc2nc(-c3ccc(OC)cc3)cs2)CC1	none
C=CCN1C(=O)/C(=C\C=C2\N(C)c3ccccc3C2(C)C)SC1=S	none
O=C(NC1CCCC1)C(c1ccc(F)cc1)N(Cc1ccc(F)cc1)C(=O)CCl (stereo not drawn)	Dynein cargo inh -4.4 | Dynein inh conf active
CCCC(=O)N1CCN(c2ccc(NC(=O)c3ccc([N+](=O)[O-])o3)cc2)CC1	Dynein cargo inh -4.1 | Dynein inh conf active
COc1ccc(CN2CCN(Cc3ccc(Br)cc3)CC2)c(OC)c1OC	none (no result: Dynein cargo inh, RAM inhibit, p47phox inh)
N#CCCn1cc(C=C(C#N)C#N)c(-c2ccc(-c3ccccc3)cc2)n1	Dynein cargo inh -4.1 | Dynein inh conf inconclusive
Cc1cc([N+](=O)[O-])nn1CCCC(=O)NCc1ccc(F)cc1	none
CN(c1ccccc1)c1ccc(/C=C/[N+](=O)[O-])cc1	Dynein cargo inh -3.6 | Dynein inh conf inactive
O=C(Nc1ccc(N2CCCC2)c(Cl)c1)c1ccc([N+](=O)[O-])o1	Dynein cargo inh -4 | Dynein inh conf active
CCC(=O)N1CCN(c2ccc(NC(=O)c3ccc([N+](=O)[O-])o3)cc2)CC1	Dynein cargo inh -4 | Dynein inh conf active
Cc1cc(-n2c(C)cc(C(=O)CCl)c2C)no1	Dynein cargo inh -7.3 | Dynein inh conf active
COc1ccc(C(=O)Nn2c(C)nc3ccccc3c2=O)cc1[N+](=O)[O-]	none (no result: Dynein cargo inh, RAM inhibit, p47phox inh)
CCCCCCCCn1c(=O)c(C(=O)OCC)c(O)c2ccccc21	none
COC(=O)c1ccc(N2CCCCC2)c(NC(=O)c2ccco2)c1	none (no result: Dynein cargo inh, RAM inhibit, p47phox inh)
CC(=O)n1cc([C@@H]2C=C(C(=O)NCc3ccccc3)O[C@H](OCCCCO)C2)c2ccccc21	none
CCC(=O)Nc1cccc(-c2csc(-c3ccccc3)n2)c1	none
Cc1ccc(C(=O)OCn2ncc(Cl)c(Cl)c2=O)cc1	Dynein cargo inh -3.8 | Dynein inh conf active
COc1ccc(N2C(=O)c3ccc(C(=O)Nc4ccc(NC(C)=O)cc4)cc3C2=O)cc1	none (no result: Dynein cargo inh, RAM inhibit, p47phox inh)
COc1ccc(C(C)NC(=O)Cc2cccs2)cc1OC (stereo not drawn)	none (no result: Dynein cargo inh, RAM inhibit, p47phox inh)
Cc1cc(OCC(=O)N2CCN(c3ccccn3)CC2)cc(C)c1Br	none (no result: Dynein cargo inh, RAM inhibit, p47phox inh)
